Results reported in ChEMBL document CHEMBL4261600 (Eur J Med Chem, 2018).

Key:
[1] = Apparent volume of distribution in beagle dog at 2 mg/kg, iv by LC-MS/MS analysis; assay type: ADME, organism-based, Canis lupus familiaris; settings: in vivo, read-out: Vz
How it was run: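 Non-compartmental PK. Male SD rats 190-210 g, mice and beagle dogs acclimatized one week, fasted 12 h with water, split into iv and po groups (mice 48, rats 6, dogs 6). iv 3/3/2 mg/kg (mice/rats/dogs); po 10/20/10 mg/kg; vehicle DMSO in 5% glucose water. Blood at 2 or 5 to 720 min; plasma protein-precipitated with methanol, caffeine internal standard, LC-MS/MS.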

[2] = molecular target: Proto-oncogene tyrosine-protein kinase ROS (Homo sapiens) (UniProt P08922); assay: Binding affinity to wild-type human partial length ROS1 (A1921 to N2240 residues) expressed in bacterial expression system assessed as remaining unbound target protein level at 1000 nM by Kinomescan method relative to control
[3] = molecular target: Mitogen-activated protein kinase 6 (Homo sapiens) (UniProt Q16659); assay: Binding affinity to wild-type human partial length ERK3 (M1 to P413 residues) expressed in bacterial expression system assessed as remaining unbound target protein level at 1000 nM by Kinomescan method relative to control
[4] = molecular target: Macrophage-stimulating protein receptor (Homo sapiens) (UniProt Q04912); assay: Binding affinity to wild-type human partial length MST1R (I1057 to L1363 residues) expressed in bacterial expression system assessed as remaining unbound target protein level at 1000 nM by Kinomescan method relative to control
[5] = molecular target: Dual specificity protein kinase CLK4 (Homo sapiens) (UniProt Q9HAZ1); assay: Binding affinity to wild-type human partial length CLK4 (R135 to K481 residues) expressed in bacterial expression system assessed as remaining unbound target protein level at 1000 nM by Kinomescan method relative to control
How it was run: (§1)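 KINOMEscan competition binding profile across a panel of 468 kinases and mutants, with the inhibitor tested at a single concentration of 1 μM. Binding is reported as percent of control, meaning signal relative to a DMSO control.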

[6] = molecular target: Serine/threonine-protein kinase VRK2 (Homo sapiens) (UniProt Q86Y07); assay: Binding affinity to wild-type human partial length VRK2 (M1 to T336 residues) expressed in mammalian expression system assessed as remaining unbound target protein level at 1000 nM by Kinomescan method relative to control
[7] = molecular target: Protein kinase C delta type (Homo sapiens) (UniProt Q05655); assay: Binding affinity to wild-type human partial length PRKCD (Q328 to D676 residues) expressed in bacterial expression system assessed as remaining unbound target protein level at 1000 nM by Kinomescan method relative to control
[8] = molecular target: Calcium/calmodulin-dependent protein kinase kinase 1 (Homo sapiens) (UniProt Q8N5S9); assay: Binding affinity to wild-type human partial length CAMKK1 (R65 to E414 residues) expressed in bacterial expression system assessed as remaining unbound target protein level at 1000 nM by Kinomescan method relative to control
[9] = molecular target: Calcium/calmodulin-dependent protein kinase type II subunit gamma (Homo sapiens) (UniProt Q13555); assay: Binding affinity to wild-type human partial length CAMK2G (R9 to A303 residues) expressed in bacterial expression system assessed as remaining unbound target protein level at 1000 nM by Kinomescan method relative to control; how it was run: as §1
[10] = molecular target: Mitogen-activated protein kinase kinase kinase 4 (Homo sapiens) (UniProt Q9Y6R4); assay: Binding affinity to wild-type human partial length MAP3K4 (G1319 to E1608 residues) expressed in bacterial expression system assessed as remaining unbound target protein level at 1000 nM by Kinomescan method relative to control
[11] = molecular target: Ephrin type-A receptor 6 (Homo sapiens) (UniProt Q9UF33); assay: Binding affinity to wild-type human partial length EPHA6 (Y700 to E1046 residues) expressed in bacterial expression system assessed as remaining unbound target protein level at 1000 nM by Kinomescan method relative to control
[12] = molecular target: Tyrosine-protein kinase ABL1 (Homo sapiens) (UniProt P00519); assay: Binding affinity to wild-type human phosphorylated ABL1 (S229 to K512 residues) expressed in mammalian expression system assessed as remaining unbound target protein level at 1000 nM by Kinomescan method relative to control
[13] = molecular target: Serine/threonine-protein kinase NIM1 (Homo sapiens) (UniProt Q8IY84); assay: Binding affinity to wild-type human partial length NIM1 (Q44 to N355 residues) expressed in mammalian expression system assessed as remaining unbound target protein level at 1000 nM by Kinomescan method relative to control
[14] = tested on: Epidermal growth factor receptor (Homo sapiens), P00533 [G719C]; assay: Binding affinity to human partial length EGFR G719C mutant (R669 to V1011 residues) expressed in bacterial expression system assessed as remaining unbound target protein level at 1000 nM by Kinomescan method relative to control
How it was run: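 KINOMEscan competition-binding profiling across the panel of 468 kinases and mutants, with inhibitor tested at 1 μM. Binding is expressed as percent of control, with DMSO as the reference control.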

[15] = MRT (0 to t) in mouse at 10 mg/kg, po by LC-MS/MS analysis; assay type: ADME, organism-based; settings: in vivo
[16] = tested on: eIF-2-alpha kinase GCN2 (Homo sapiens), Q9P2K8 [S808G]; assay: Binding affinity to wild-type human partial length GCN2 kinase domain 2 (R585 to T1018 residues) S808G mutant expressed in bacterial expression system assessed as remaining unbound target protein level at 1000 nM by Kinomescan method relative to control
[17] = molecular target: Dual specificity protein kinase CLK3 (Homo sapiens) (UniProt P49761); assay: Binding affinity to wild-type human full length CLK3 (M1 to R490 residues) expressed in bacterial expression system assessed as remaining unbound target protein level at 1000 nM by Kinomescan method relative to control
How it was run: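 Single-point competition binding screen across a panel of 468 kinases and mutants, with the inhibitor at 1 μM. Binding is read out as percent of a DMSO control, and targets below 1 percent control were classed as strong binders.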

[18] = molecular target: RAC-beta serine/threonine-protein kinase (Homo sapiens) (UniProt P31751); assay: Binding affinity to wild-type human partial length AKT2 expressed in bacterial expression system assessed as remaining unbound target protein level at 1000 nM by Kinomescan method relative to control
How it was run: (§2)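 Profiled in a KINOMEscan binding panel with the inhibitor at a single concentration of 1 μM. Binding to each kinase was read out as percent of control, relative to a DMSO control. Strong binders were defined as those with a percent control value below 1.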

[19] = molecular target: Ephrin type-A receptor 7 (Homo sapiens) (UniProt Q15375); assay: Binding affinity to wild-type human partial length EPHA7 (Y608 to S912 residues) expressed in bacterial expression system assessed as remaining unbound target protein level at 1000 nM by Kinomescan method relative to control
How it was run: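 KINOMEscan binding panel of 468 kinases/mutants. Inhibitor was tested at a single concentration of 1 μM. Binding is reported as percent of control, defined relative to a DMSO control.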

[20] = molecular target: Mitotic checkpoint serine/threonine-protein kinase BUB1 (Homo sapiens) (UniProt O43683); assay: Binding affinity to wild-type human partial length BUB1 (Q724 to K1085 residues) expressed in mammalian expression system assessed as remaining unbound target protein level at 1000 nM by Kinomescan method relative to control; how it was run: as §2

Calcium/calmodulin-dependent protein kinase kinase 1 (Homo sapiens), sequence (Q8N5S9 whole entry, looked up, the tested form may be a part): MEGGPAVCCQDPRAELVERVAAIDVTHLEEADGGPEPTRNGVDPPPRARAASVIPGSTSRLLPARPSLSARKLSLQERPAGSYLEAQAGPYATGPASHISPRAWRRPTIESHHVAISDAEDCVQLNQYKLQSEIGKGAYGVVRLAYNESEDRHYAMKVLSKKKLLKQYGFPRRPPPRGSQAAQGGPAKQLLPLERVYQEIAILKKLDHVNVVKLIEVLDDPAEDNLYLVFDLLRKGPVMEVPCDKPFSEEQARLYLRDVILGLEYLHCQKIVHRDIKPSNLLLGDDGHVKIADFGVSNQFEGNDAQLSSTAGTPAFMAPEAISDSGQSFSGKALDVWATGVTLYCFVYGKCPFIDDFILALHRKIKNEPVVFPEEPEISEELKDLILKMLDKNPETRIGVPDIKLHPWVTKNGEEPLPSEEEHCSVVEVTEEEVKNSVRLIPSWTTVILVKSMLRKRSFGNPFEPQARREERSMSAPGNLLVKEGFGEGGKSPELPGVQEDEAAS
Ephrin type-A receptor 7 (Homo sapiens), sequence (Q15375 28-998 limits assumed): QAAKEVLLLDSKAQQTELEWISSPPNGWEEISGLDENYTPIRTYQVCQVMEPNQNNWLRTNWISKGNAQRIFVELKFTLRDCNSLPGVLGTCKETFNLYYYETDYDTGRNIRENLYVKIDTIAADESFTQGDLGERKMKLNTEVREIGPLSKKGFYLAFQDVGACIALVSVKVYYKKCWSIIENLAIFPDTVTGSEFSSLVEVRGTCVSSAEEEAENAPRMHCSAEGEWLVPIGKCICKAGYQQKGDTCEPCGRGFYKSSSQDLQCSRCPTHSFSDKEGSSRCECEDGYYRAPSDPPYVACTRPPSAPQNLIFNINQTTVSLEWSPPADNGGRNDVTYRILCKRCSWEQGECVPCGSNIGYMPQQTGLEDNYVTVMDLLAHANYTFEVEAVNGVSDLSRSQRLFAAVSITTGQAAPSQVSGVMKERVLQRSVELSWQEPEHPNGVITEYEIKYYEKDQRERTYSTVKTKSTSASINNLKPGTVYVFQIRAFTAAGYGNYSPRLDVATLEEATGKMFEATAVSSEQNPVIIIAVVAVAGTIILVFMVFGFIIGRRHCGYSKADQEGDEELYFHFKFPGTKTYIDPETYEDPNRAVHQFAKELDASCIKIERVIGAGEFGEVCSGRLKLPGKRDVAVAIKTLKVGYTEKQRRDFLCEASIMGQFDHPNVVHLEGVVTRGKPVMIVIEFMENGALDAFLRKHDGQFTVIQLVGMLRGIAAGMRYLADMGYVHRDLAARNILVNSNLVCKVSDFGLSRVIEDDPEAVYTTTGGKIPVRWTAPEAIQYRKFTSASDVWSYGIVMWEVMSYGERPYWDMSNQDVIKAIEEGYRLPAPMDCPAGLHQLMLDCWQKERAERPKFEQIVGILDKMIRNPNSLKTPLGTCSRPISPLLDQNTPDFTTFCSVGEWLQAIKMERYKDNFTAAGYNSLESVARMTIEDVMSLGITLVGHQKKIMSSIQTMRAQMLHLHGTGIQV
Serine/threonine-protein kinase VRK2 (Homo sapiens), sequence (Q86Y07 whole entry, the tested form may be a part): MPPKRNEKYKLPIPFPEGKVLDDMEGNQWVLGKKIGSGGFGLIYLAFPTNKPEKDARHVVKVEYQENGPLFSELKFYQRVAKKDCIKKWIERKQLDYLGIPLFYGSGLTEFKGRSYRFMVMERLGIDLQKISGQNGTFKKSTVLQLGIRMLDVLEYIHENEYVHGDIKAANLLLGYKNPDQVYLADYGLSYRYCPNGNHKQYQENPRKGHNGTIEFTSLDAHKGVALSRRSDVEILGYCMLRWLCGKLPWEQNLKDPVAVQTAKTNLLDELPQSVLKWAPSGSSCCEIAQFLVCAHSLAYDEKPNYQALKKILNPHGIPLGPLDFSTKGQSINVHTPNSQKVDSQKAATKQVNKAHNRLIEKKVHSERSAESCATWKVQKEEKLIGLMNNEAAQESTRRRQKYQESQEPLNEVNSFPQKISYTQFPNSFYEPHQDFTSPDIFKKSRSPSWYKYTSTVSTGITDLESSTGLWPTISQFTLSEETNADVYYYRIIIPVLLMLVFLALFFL
Calcium/calmodulin-dependent protein kinase type II subunit gamma (Homo sapiens), sequence (Q13555 whole entry, the tested form may be a part): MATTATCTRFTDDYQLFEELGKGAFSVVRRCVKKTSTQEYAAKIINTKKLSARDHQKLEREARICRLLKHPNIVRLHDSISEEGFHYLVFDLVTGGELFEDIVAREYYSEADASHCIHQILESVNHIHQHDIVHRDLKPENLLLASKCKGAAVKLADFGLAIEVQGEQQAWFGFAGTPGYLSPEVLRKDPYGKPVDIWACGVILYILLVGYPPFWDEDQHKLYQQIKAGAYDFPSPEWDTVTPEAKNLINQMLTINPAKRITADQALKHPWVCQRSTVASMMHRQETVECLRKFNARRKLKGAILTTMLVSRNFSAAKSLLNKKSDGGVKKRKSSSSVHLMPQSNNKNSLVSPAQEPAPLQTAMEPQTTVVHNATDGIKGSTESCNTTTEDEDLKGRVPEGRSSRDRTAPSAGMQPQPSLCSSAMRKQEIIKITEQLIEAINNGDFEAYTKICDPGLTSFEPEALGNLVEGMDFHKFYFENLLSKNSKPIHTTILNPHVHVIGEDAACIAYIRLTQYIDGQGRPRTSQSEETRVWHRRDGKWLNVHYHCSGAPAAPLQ
Serine/threonine-protein kinase NIM1 (Homo sapiens), sequence (Q8IY84 whole entry, the tested form may be a part): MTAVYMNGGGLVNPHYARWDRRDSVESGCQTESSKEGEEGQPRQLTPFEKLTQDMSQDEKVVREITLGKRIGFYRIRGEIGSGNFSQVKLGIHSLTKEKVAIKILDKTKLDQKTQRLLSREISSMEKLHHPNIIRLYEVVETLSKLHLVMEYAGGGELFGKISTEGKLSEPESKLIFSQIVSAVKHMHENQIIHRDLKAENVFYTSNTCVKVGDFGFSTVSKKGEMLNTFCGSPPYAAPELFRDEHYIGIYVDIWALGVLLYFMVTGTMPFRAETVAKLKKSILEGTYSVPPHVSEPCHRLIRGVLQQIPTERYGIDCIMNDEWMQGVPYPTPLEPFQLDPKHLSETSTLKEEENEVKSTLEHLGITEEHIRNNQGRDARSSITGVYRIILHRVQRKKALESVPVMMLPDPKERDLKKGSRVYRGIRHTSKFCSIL
Dual specificity protein kinase CLK3 (Homo sapiens), sequence (P49761 whole entry, looked up, the tested form may be a part): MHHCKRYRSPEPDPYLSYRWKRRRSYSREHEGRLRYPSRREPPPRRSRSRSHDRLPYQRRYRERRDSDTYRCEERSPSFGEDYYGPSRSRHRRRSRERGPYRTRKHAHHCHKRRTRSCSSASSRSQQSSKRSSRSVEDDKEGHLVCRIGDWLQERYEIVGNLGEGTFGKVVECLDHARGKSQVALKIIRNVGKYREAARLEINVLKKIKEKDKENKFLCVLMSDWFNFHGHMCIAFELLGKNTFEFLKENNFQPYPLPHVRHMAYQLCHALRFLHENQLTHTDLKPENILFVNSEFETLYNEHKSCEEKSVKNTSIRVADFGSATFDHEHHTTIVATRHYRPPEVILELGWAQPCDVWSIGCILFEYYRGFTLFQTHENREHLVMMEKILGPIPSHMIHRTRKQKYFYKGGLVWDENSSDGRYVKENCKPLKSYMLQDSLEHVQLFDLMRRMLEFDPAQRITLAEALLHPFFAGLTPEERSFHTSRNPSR
Mitogen-activated protein kinase kinase kinase 4 (Homo sapiens), sequence (Q9Y6R4 whole entry, the tested form may be a part): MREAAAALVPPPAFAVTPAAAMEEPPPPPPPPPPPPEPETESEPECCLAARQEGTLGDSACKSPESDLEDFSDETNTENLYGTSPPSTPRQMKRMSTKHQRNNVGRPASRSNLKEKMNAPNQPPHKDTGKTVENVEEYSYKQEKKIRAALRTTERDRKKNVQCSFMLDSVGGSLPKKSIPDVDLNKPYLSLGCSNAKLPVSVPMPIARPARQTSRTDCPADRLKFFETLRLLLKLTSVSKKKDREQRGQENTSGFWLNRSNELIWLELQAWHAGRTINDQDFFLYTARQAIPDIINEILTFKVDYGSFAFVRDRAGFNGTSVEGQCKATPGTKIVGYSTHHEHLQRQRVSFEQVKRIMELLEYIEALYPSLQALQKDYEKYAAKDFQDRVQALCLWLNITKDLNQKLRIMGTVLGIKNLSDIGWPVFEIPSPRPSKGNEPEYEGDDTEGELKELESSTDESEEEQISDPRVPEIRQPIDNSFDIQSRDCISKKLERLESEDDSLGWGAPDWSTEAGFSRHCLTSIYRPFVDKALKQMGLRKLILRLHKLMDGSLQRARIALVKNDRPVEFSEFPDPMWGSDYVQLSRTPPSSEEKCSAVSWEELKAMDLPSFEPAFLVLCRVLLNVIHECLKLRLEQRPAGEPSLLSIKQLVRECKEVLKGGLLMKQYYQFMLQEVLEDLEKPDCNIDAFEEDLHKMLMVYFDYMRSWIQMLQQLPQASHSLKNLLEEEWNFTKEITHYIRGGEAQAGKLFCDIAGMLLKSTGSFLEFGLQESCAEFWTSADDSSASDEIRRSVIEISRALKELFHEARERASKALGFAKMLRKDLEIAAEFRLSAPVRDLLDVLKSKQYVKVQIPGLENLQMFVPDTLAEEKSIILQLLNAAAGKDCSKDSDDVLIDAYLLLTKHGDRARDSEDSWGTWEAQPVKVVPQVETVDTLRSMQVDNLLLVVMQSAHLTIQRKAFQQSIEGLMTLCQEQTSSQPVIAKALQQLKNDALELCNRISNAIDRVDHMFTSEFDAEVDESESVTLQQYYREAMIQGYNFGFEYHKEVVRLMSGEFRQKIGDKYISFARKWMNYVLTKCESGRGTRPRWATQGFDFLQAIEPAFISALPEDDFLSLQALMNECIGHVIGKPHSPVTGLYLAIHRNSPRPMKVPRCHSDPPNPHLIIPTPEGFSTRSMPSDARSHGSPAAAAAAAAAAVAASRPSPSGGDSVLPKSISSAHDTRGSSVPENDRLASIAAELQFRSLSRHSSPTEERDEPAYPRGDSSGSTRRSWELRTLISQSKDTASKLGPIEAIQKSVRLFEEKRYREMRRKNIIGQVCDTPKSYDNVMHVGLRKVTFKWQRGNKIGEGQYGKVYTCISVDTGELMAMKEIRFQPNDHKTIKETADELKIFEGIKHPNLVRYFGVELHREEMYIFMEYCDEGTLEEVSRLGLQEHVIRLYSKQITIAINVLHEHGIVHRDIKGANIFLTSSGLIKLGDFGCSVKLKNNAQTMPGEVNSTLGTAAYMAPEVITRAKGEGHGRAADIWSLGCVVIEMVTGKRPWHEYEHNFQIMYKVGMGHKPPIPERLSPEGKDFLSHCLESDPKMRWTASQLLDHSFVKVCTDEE

Question: For `COCCN[C@H]1CC[C@H](Nc2cc(-c3csc(NCC4(C#N)CCOCC4)n3)c(Cl)cn2)CC1`, which Vd [1] is on record?
Answer: 12.8 L/kg

Question: And the Activity [2]?
Answer: 81%

Question: And the Activity [3]?
Answer: 88%

Question: What about the Activity [4] of the same compound?
Answer: 92%

Question: And the Activity [5]?
Answer: 9.2%

Question: What about the Activity [6] of the same compound?
Answer: 87%

Question: And the Activity [7]?
Answer: 91%

Question: What about the Activity [8] of the same compound?
Answer: 84%

Question: And the Activity [9]?
Answer: 99%

Question: And the Activity [10]?
Answer: 89%

Question: And the Activity [11]?
Answer: 100%

Question: And the Activity [12]?
Answer: 91%

Question: And the Activity [13]?
Answer: 96%

Question: And the Activity [14]?
Answer: 98%

Question: And the MRT last [15]?
Answer: 3.24 h

Question: What about the Activity [16] of the same compound?
Answer: 78%

Question: What about the Activity [17] of the same compound?
Answer: 92%

Question: And the Activity [18]?
Answer: 88%

Question: And the Activity [19]?
Answer: 94%

Question: What about the Activity [20] of the same compound?
Answer: 96%
